The values that follow come from PubChem BioAssay.

Activity calls are given as the source filed them.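 The calls were made as follows, unless noted: active = Her2 level under about 52% in both replicate screens, with viability over 70% of control (limit read from the data); inconclusive = Her2 under the limit in one screen only, or viability under 70%; inactive = Her2 level above the set limit.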

Usually viability stands for a read-out of living cells in per cent, often relative to untreated cells. The inhibition is the relative decrease from the control value, in per cent.

Experiment [1] in a line: reducers of endogenous Her2 protein level, primary screen, SKBR3 breast tumor cells, AlphaScreen, ATP viability (AID 461).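 As to Her2 level: lower value means less Her2 protein in the cells.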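 As to viability: percent of carrier control wells set as 100% viability.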 The conditions noted are these: 18-24 h, measured here: SKBR3 viability, ATP luminescence, at 10 µM. On the technique in general: Bead proximity is the source of the signal in Alpha formats.
Experiment [2] addresses Receptor tyrosine-protein kinase erbB-2 (Homo sapiens) (UniProt P04626). The experiment is described as above. The conditions noted are these: 18-24 h, at 10 µM, stronger effect = lower value.
The nature of experiment [3]: SK-BR-3 cell growth inhibitors, pilot screen, 24 h, human (AID 572;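 active = viability at or below 10% of carrier control in both of two separate runs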;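 also: compound exposure lasted between 18 and 24 h rather than exactly 24 h; 100% = carrier-treated control wells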). The note with it: SK-BR-3 viability, CellTiter-Glo luminescence, at 10 µM, stronger effect = lower value. In general terms: Cellular ATP, detected with luciferase, serves as a proxy for viable cell number.
Experiment [4] in a line: HUVEC growth inhibition – cell-based, human, primary screen (AID 575;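 active = viability at or below 30% in both replicate assays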;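 also: 100% = median of untreated cell wells with 0.1% DMSO on each plate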). The note with it: HUVEC proliferation, CellTiter-Glo luminescence, 72 h; at 10 µM; stronger effect = lower value. The method, boiled down: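 Test system: primary human umbilical vein endothelial cells. Quantity: 1250 cells/well. Compound: single 10 µM dose, 0.1% DMSO, from 5x medium stock. Timing: 72 h treatment at 37 °C. Detection: ATP-based CellTiter-Glo luminescent read. Benchmarks: vehicle and MePR control wells. Format: 384-well plates coated with collagen.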

Experiment [5] can be described thus: growth inhibitors of H69AR lung tumor, primary screen, human, duplicate replicates (AID 580;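 active = viability at or under a set limit in both replicates, limit being median viability minus 3 SD, cut at about 48% in these data, passing the limit was not always enough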;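 also: 100% = mean luminescence of untreated wells and 0% = no signal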). The note with it: H69AR lung tumor cells viability, ATP luminescence, 72 h; at 10 µM; stronger effect = lower value.
Experiment [6] is described as follows: reversal of MRP1-mediated doxorubicin resistance, pilot screen, H69AR cells, doxorubicin co-treatment (AID 601;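 active = viability loss from added drug above about 55%, and viability with drug at most 40%, in both replicates, limit read from the data, passing the limit was not always enough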). The note with it: CellTiter-Glo, 72 h, at 10 µM; for differential viability (reversal): stronger effect = higher value.
A short description of experiment [7]: 384-well plate pilot, post-Golgi transport modulator project, inhibition of yeast transport mutant growth (AID 636; in the data active = inhibition above about 31%). The note with it: absorbance 615 nm, about 18 h, stronger effect = higher value.
Experiment [8] is described as follows: growth suppression of yeast trafficking mutant, preliminary HTS, modulators of trafficking downstream of Golgi apparatus project, 1536-format plate, OD 615 nm (AID 637; in the data active = inhibition above about 30%). The note with it: yeast transport mutant growth, absorbance 615 nm, 18 h; stronger effect = higher value.
Setting [9] is: H69AR cells + 2 uM doxorubicin, measured here: viability with 2 uM doxorubicin, stronger effect = lower value.
Where [10] appears, read: H69AR cells, compound alone cytotoxicity.

Chain of Receptor tyrosine-protein kinase erbB-2 (Homo sapiens) (P04626 whole entry, looked up): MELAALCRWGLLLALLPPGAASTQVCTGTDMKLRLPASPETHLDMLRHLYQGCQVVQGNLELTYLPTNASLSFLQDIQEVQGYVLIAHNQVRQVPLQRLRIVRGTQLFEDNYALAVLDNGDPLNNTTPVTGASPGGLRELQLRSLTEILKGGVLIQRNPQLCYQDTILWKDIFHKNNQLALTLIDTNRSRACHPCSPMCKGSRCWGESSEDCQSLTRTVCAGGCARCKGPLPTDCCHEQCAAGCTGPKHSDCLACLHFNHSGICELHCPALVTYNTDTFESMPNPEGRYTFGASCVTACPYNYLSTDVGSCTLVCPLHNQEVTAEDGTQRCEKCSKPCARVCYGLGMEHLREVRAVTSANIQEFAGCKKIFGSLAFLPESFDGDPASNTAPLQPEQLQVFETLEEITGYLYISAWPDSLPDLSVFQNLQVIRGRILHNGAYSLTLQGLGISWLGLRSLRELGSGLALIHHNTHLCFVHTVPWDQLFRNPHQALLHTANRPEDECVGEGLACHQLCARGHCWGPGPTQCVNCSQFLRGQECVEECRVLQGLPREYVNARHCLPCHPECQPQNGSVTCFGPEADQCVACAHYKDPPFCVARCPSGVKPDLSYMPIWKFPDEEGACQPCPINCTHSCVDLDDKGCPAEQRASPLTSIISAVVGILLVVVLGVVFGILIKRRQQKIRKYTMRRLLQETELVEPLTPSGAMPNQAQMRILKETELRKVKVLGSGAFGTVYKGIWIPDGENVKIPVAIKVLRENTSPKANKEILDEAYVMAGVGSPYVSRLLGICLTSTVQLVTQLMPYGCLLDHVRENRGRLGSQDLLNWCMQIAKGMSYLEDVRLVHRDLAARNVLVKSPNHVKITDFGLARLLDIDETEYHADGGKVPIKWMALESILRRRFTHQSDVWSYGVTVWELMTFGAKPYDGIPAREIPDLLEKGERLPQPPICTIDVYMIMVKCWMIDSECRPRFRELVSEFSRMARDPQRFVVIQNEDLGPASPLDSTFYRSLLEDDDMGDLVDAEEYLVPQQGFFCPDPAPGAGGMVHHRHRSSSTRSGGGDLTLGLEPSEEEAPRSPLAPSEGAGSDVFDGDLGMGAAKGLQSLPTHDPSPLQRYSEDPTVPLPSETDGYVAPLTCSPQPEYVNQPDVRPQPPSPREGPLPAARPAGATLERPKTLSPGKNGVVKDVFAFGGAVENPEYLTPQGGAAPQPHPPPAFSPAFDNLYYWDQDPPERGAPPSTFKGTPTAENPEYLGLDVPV

Turning to `COc1ccc(C(=O)N(CCN2CCOCC2)CC(=O)NC2CCCC2)cc1OC`, the viability in experiment [1] was 83.5%; in experiment [3], 83.5% (inactive); in experiment [4], 111% (inactive); in experiment [5], 91.6% (inactive); in experiment [6] (setting [9]) it was 92.4%; in experiment [6] (setting [10]), 91.6%. For the same molecule, the Her2 level in experiment [2] was 106% (inactive). For the same molecule, in experiment [6] (H69AR cells + 2 uM doxorubicin), the differential viability (reversal) is -0.805% (inactive). In addition, the results for the inhibition in experiment [7] and in experiment [8] were -0.8% (inactive) and 8.36% (inactive), respectively.

`CSC1=NCCN1C(=O)c1ccc(S(=O)(=O)N2CCCC2)cc1`: the viability in experiment [1] was 111%; in experiment [3] it was 111% (inactive); in experiment [4] it was 91.2% (inactive); in experiment [5], 91.3% (inactive); in experiment [6] (setting [9]), 92.4%; in experiment [6] (setting [10]) it was 91.3%. The Her2 level in experiment [2] is 107% (inactive). The differential viability (reversal) in experiment [6] (H69AR cells + 2 uM doxorubicin) is -1.11% (inactive). Also, the inhibition in experiment [7] was 0.77% (inactive); in experiment [8] it was -3.17% (inactive).

In the case of `S=C(c1ccc(-c2cc(Cl)ccc2Cl)o1)N1CCOCC1`, the viability in experiment [1] is 80.5%; in experiment [3], 80.5% (inactive); in experiment [4], 86.4% (inactive); in experiment [5] it was 98.5% (inactive); in experiment [6] (setting [9]), 107%; in experiment [6] (setting [10]), 98.5%. Besides, in experiment [2], the Her2 level is 85% (inactive). The differential viability (reversal) in experiment [6] (H69AR cells + 2 uM doxorubicin) is -8.1% (inactive). Also, the inhibition in experiment [7] is -0.4% (inactive); in experiment [8] it was 5.16% (inactive).

With `Cc1noc(C)c1COc1cccc(C(=O)Nc2ccc(C#N)cc2)c1`, the viability in experiment [1] was 96%; in experiment [3], 96% (inactive); in experiment [4], 68% (inactive); in experiment [5], 68.9% (inactive); in experiment [6] (setting [9]) it was 79.6%; in experiment [6] (setting [10]), 68.9%. Also, the Her2 level in experiment [2] is 90% (inactive). Besides, the differential viability (reversal) in experiment [6] (H69AR cells + 2 uM doxorubicin) was -10.6% (inactive). In addition, the inhibition is -2.99% (inactive) in experiment [7] and -6.67% (inactive) in experiment [8].

For the molecule `CN(C)CCCN1C(=O)C(=O)/C(=C(/O)c2ccncc2)C1c1cccc(Br)c1` (stereo not given), the viability in experiment [1] is 90.5%; in experiment [3] it was 90.5% (inactive); in experiment [4], 118% (inactive); in experiment [5] it was 94.5% (inactive); in experiment [6] (setting [9]), 89.3%; in experiment [6] (setting [10]), 94.5%. For the same molecule, the Her2 level in experiment [2] is 97% (inactive). The differential viability (reversal) in experiment [6] (H69AR cells + 2 uM doxorubicin) is 5.26% (inactive). The inhibition in experiment [7] is -2.93% (inactive); in experiment [8] it was -5.9% (inactive).

Take `CCCn1c(SCC(=O)N2CCCc3ccccc32)nnc1-c1ccccn1`: the viability in experiment [1] is 84.5%; in experiment [3] it was 84.5% (inactive); in experiment [4], 103% (inactive); in experiment [5], 95.1% (inactive); in experiment [6] (setting [9]) it was 93.2%; in experiment [6] (setting [10]) it was 95.1%. The Her2 level in experiment [2] was 102% (inactive). Moreover, the differential viability (reversal) in experiment [6] (H69AR cells + 2 uM doxorubicin) is 1.95% (inactive). Also, the values for the inhibition in experiment [7] and in experiment [8] were -4.67% (inactive) and 5.16% (inactive), respectively.

On to `O=S(=O)(Nc1ccc(Cc2ccncc2)cc1)N1CCCC1`, for which the viability is 88% in experiment [1]; 88% (inactive) in experiment [3]; 104% (inactive) in experiment [4]; 92.4% (inactive) in experiment [5]; 98.6% in experiment [6] (setting [9]); 92.4% in experiment [6] (setting [10]). In experiment [2], the Her2 level is 94% (inactive). In addition, in experiment [6] (H69AR cells + 2 uM doxorubicin), the differential viability (reversal) is -6.24% (inactive). The inhibition in experiment [7] is -3.92% (inactive); in experiment [8], -1.97% (inactive).

With `Nc1c(C2=NCCO2)nnn1Cc1ccccc1`, the viability in experiment [1] is 118%; in experiment [3], 118% (inactive); in experiment [4] it was 94% (inactive); in experiment [5], 87.3% (inactive); in experiment [6] (setting [9]) it was 87%; in experiment [6] (setting [10]) it was 87.3%. In addition, the Her2 level in experiment [2] is 95.5% (inactive). Moreover, the differential viability (reversal) in experiment [6] (H69AR cells + 2 uM doxorubicin) was 0.315% (inactive). The inhibition in experiment [7] is -3.42% (inactive); in experiment [8], 3.28% (inactive).

For `CCC(C)(C(=O)NC1CCCCC1)N(CC1CCCO1)C(=O)c1ccccn1` (stereo not given), the viability was 82% in experiment [1]; 82% (inactive) in experiment [3]; 91.6% (inactive) in experiment [4]; 89% (inactive) in experiment [5]; 90.6% in experiment [6] (setting [9]); 89% in experiment [6] (setting [10]). Further, in experiment [2], the Her2 level is 99% (inactive). Also, in experiment [6] (H69AR cells + 2 uM doxorubicin), the differential viability (reversal) is -1.55% (inactive). For the same molecule, the figures for the inhibition in experiment [7] and in experiment [8] were -0.26% (inactive) and -1.15% (inactive), respectively.

For the molecule `CCc1nn2c(=O)cc(CSc3nc4sc5c(c4c(=O)n3C)CCCC5)nc2s1`, the viability is 100% in experiment [1]; 100% (inactive) in experiment [3]; 113% (inactive) in experiment [4]; 90% (inactive) in experiment [5]; 89.6% in experiment [6] (setting [9]); 90% in experiment [6] (setting [10]). Also, in experiment [2], the Her2 level is 98% (inactive). The differential viability (reversal) in experiment [6] (H69AR cells + 2 uM doxorubicin) is 0.36% (inactive). Also, the inhibition in experiment [7] was -0.65% (inactive); in experiment [8], 10% (inactive).

In the case of `Cn1c(=O)c2c(ncn2CC(O)CNc2ccc(Cl)cc2)n(C)c1=O` (stereo not given), the viability in experiment [1] is 91%; in experiment [3] it was 91% (inactive); in experiment [4] it was 79.6% (inactive); in experiment [5], 89.9% (inactive); in experiment [6] (setting [9]), 89.5%; in experiment [6] (setting [10]), 89.9%. Further, the Her2 level in experiment [2] was 103% (inactive). Besides, in experiment [6] (H69AR cells + 2 uM doxorubicin), the differential viability (reversal) was 0.365% (inactive). The inhibition in experiment [7] was -0.53% (inactive); in experiment [8] it was -5.71% (inactive).

For the molecule `Cc1cc(C)cc(-n2nnc(C(=O)NCc3ccco3)c2N)c1`, the viability in experiment [1] was 101%; in experiment [3], 101% (inactive); in experiment [4] it was 89.4% (inactive); in experiment [5], 88.5% (inactive); in experiment [6] (setting [9]), 93.2%; in experiment [6] (setting [10]), 88.5%. Also, the Her2 level in experiment [2] was 82% (inactive). The differential viability (reversal) in experiment [6] (H69AR cells + 2 uM doxorubicin) is -4.65% (inactive). In addition, the results for the inhibition in experiment [7] and in experiment [8] were -0.14% (inactive) and -4.92% (inactive), respectively.

Consider `CC(C)OC(=O)C(CC(=O)O)NCc1ccccc1` (stereo not given), for which the viability is 98% in experiment [1]; 98% (inactive) in experiment [3]; 97.5% (inactive) in experiment [4]; 91.6% (inactive) in experiment [5]; 88% in experiment [6] (setting [9]); 91.6% in experiment [6] (setting [10]). In addition, in experiment [2], the Her2 level is 91.5% (inactive). Further, in experiment [6] (H69AR cells + 2 uM doxorubicin), the differential viability (reversal) is 3.69% (inactive). Further, the results for the inhibition in experiment [7] and in experiment [8] were -2.63% (inactive) and -1.29% (inactive), respectively.

On to `COc1ccccc1N1CCN(C(=O)c2ccc(S(=O)(=O)N3CCCCCC3)cc2)CC1`, for which the viability in experiment [1] was 89.5%; in experiment [3], 89.5% (inactive); in experiment [4], 89.4% (inactive); in experiment [5] it was 85.5% (inactive); in experiment [6] (setting [9]) it was 88%; in experiment [6] (setting [10]) it was 85.5%. In experiment [2], the Her2 level was 98.5% (inactive). Moreover, the differential viability (reversal) in experiment [6] (H69AR cells + 2 uM doxorubicin) was -2.48% (inactive). Also, the results for the inhibition in experiment [7] and in experiment [8] were -5.73% (inactive) and -3.44% (inactive), respectively.

On to `O=C1NC(c2ccco2)Nc2ccccc21` (stereo not given), for which the viability in experiment [1] was 82.5%; in experiment [3], 82.5% (inactive); in experiment [4], 107% (inactive); in experiment [5] it was 97.8% (inactive); in experiment [6] (setting [9]) it was 90.8%; in experiment [6] (setting [10]) it was 97.8%. The Her2 level in experiment [2] is 85.5% (inactive). Moreover, the differential viability (reversal) in experiment [6] (H69AR cells + 2 uM doxorubicin) was 7.01% (inactive). For the same molecule, the inhibition was 0.55% (inactive) in experiment [7] and -6.98% (inactive) in experiment [8].
